Results from ChEMBL document CHEMBL3785068, “Synthesis and biological evaluation of novel 6,7-dihydro-5H-cyclopenta[d]pyrimidine and 5,6,7,8-tetrahydroquinazoline derivatives as sigma-1 (σ1) receptor antagonists for the treatment of pain” (Bioorg Med Chem Lett, 2016).

Experiments:
Mus musculus [1] = assay: Antinociceptive activity in Kun Ming mouse assessed as inhibition of formalin-induced pain response during phase 1 measured as licking and biting time at 80 mg/kg, ip preincubated with compound for 15 mins followed by formalin injection measured up to 5 mins; type: functional
Outline: (§1)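 Formalin injected intraplantar into the mouse hind paw. Licking/biting time scored in phase I (0–5 min) and phase II (15–45 min) after 80 mg/kg test dose. At least ten animals per group; mean ± SEM; two-way ANOVA with Newman-Keuls test against vehicle and formalin-alone groups.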

Mus musculus [2] = assay: Antinociceptive activity in Kun Ming mouse assessed as inhibition of formalin-induced pain response during phase 2 measured as licking and biting time at 80 mg/kg, ip preincubated with compound for 15 mins followed by formalin injection measured after 15 to 45 mins; type: functional; outline: as §1
[3] = target: Sigma non-opioid intracellular receptor 1 (Cavia porcellus, UniProt Q60492); assay: Displacement of [3H]-(+)-pentazocine from sigma1 receptor in guinea pig brain membrane after 180 mins by liquid scintillation counter; type: cell membranes
Sigma non-opioid intracellular receptor 1, sequence (Q60492 whole entry): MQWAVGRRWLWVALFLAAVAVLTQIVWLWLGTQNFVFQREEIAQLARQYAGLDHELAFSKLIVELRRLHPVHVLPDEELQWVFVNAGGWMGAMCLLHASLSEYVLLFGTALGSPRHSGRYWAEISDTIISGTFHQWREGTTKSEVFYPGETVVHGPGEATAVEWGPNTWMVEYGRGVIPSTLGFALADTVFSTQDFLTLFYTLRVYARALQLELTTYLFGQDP

| Ki [3] | SMILES | Time (Mus musculus [1]) | Time (Mus musculus [2]) |
| --- | --- | --- | --- |
| – | Cc1cc(OCCN2CCOCC2)nn1-c1ccc2ccccc2c1 | 16.8 s | 55.4 s |
| 21.1 nM | CC1CCN(CCCOc2nc(-c3ccc(Cl)cc3)nc3c2CCC3)CC1 | – | – |
| 138 nM | CN(C)CCCOc1nc(-c2ccccc2)nc2c1CCCC2 | – | – |
